Measurements reported in ChEMBL document CHEMBL3232716, “Tailoring cytotoxicity of antimicrobial peptidomimetics with high activity against multidrug-resistant Escherichia coli” (J Med Chem, 2014).
≈ marks a conversion by molar mass, not a printed value. Square brackets hold non-standard residues; d marks the D form. Peptide text beside a SMILES is read from it. hArg = N=C(N)NCCCC[C@H](N)C(=O)O; Nspe = C[C@H](NCC(=O)O)c1ccccc1; Nphe = O=C(O)CNCc1ccccc1

Assays:
[1] = Cytotoxicity against mouse NIH/3T3 cells after 1 hr by MTS/PMS assay; format: cell-based; details: NIH3T3, 1 h
Summary of the method: (§1)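 Monolayers (passage 4–10) grown ~21–25 h to ~90% confluence. Seeding per well: HeLa 8000, HepG2 23 000, NIH 3T3 22 000, IEC-6 16 000, Caco-2 25 000. Cells washed with HBSS/10 mM Hepes pH 7.4 and exposed 1 h at 37 °C, 50 rpm, to compound 0–2000 μM in culture medium. MTS 240 μg/mL/PMS 2.4 μg/mL for 1.5–4 h, A492. Viability referenced to SDS and untreated controls; IC50 from one biological replicate in triplicate.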

HepG2 = test: Cytotoxicity against human HepG2 cells after 1 hr by MTS/PMS assay; format: cell-based; details: HepG2, 1 h; summary of the method: as §1
HUVEC = test: Cytotoxicity against HUVEC after 1 hr by MTS/PMS assay; format: cell-based; details: Homo sapiens
Summary of the method: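 HUVEC seeded at 15 000 cells/well on collagen-coated wells (0.6 μg/cm2), passage 4–10, grown to ~90% confluence over 21–25 h. Cells exposed to compound (0–2000 μM) in F-12K medium for 1 h at 37 °C. MTS 240 μg/mL with PMS 9.6 μg/mL in HBSS for 1.5–4 h, then A492. Viability referenced to 0.2% SDS and untreated cells; IC50 reported.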

Escherichia coli [2] = test: Antibacterial activity against extended-spectrum beta-lactamase producing multidrug-resistant and colistin-susceptible Escherichia coli CTX-M-15 clinical isolate Aar 11 after 18 hrs by microdilution broth method; format: functional; details: CTX-M-15, 18 h
Escherichia coli [3] = test: Antibacterial activity against Escherichia coli ATCC 25922 after 18 hrs by microdilution broth method; format: functional; details: ATCC 25922, 18 h
Summary of the method: (§2)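 CLSI broth microdilution. […] Incubated 35 °C in ambient air for 18 h. MIC taken as the lowest concentration with no visible growth versus the compound-free control. Reported as median and range of three independent biological replicates run on separate days.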

Caco-2 = test: Cytotoxicity against human Caco2 cells after 1 hr by MTS/PMS assay; format: cell-based; details: Caco-2, 1 h; summary of the method: as §1
HeLa = test: Cytotoxicity against human HeLa cells after 1 hr by MTS/PMS assay; format: cell-based; summary of the method: as §1
Enterococcus faecium = test: Antibacterial activity against vancomycin-resistant Enterococcus faecium ATCC 700221 after 18 hrs by microdilution broth method; details: ATCC 700221, 18 h
Staphylococcus aureus = test: Antibacterial activity against methicillin-resistant Staphylococcus aureus ATCC 33591 after 18 hrs by microdilution broth method; format: functional; details: ATCC 33591, 18 h; summary of the method: as §2
Escherichia coli [4] = test: Antibacterial activity against NDM-1 producing Escherichia coli clinical isolate 74859898 after 18 hrs by microdilution broth method; format: functional; details: clinical isolate 74859898, 18 h
[5] = Binding affinity to cholesterol containing synthetic POPC/POPG liposomal membrane at 20 uM by circular dichroism analysis; format: physicochemical; details: artificial membrane
Summary of the method: (§3)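 CD spectra recorded with 20 μM test compound and 2 mM liposomes in 10 mM Tris buffer, pH 7.5. Liposomes were roughly 100 nm: POPC/POPG 7:3 (bacterial model) or POPC/POPG/cholesterol 5:3:2 (mammalian model). Lipid concentration was standardized by enzymatic phospholipid colorimetric assay.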

Acinetobacter baumannii = test: Antibacterial activity against multidrug-resistant Acinetobacter baumannii clinical isolate E2-1228625 after 18 hrs by microdilution broth method; format: functional; details: clinical isolate E2-1228625, 18 h
[6] = Binding affinity to synthetic POPC/POPG liposomal membrane at 20 uM by circular dichroism analysis; format: physicochemical; details: artificial membrane; summary of the method: as §3
[7] = Cytotoxicity against rat IEC-6 cells after 1 hr by MTS/PMS assay; format: cell-based; details: IEC-6, 1 h; summary of the method: as §1

Compound | IC50 [1] [µM] | IC50 (HepG2) [µM] | IC50 (HUVEC) [µM] | MIC (Escherichia coli [2]) [µM] | MIC (Escherichia coli [3]) [µM] | IC50 (Caco-2) [µM] | IC50 (HeLa) [µM] | MIC (Enterococcus faecium) [µM] | MIC (Staphylococcus aureus) [µM] | MIC (Escherichia coli [4]) [µM] | Activity [5] | MIC (Acinetobacter baumannii) [µM] | Activity [6] | IC50 [7] [µM]
CC(=O)N[C@@H](CCCCN)C(=O)N(CC(=O)N[C@@H](CCCCNC(=N)N)C(=O)N(CC(=O)N[C@@H](CCCCN)C(=O)N(CC(=O)N[C@@H](CCCCNC(=N)N)C(=O)N(CC(=O)N[C@@H](CCCCN)C(=O)N(CC(=O)N[C@@H](CCCCNC(=N)N)C(=O)N(CC(=O)N[C@@H](CCCCN)C(=O)N(CC(N)=O)Cc1ccccc1)Cc1ccccc1)Cc1ccccc1)Cc1ccccc1)Cc1ccccc1)Cc1ccccc1)Cc1ccccc1 (Ac-K[Nphe][hArg][Nphe]K[Nphe][hArg][Nphe]K[Nphe][hArg][Nphe]K[Nphe]-NH2) | 254 | 378 | 418 | 1 (≈ 2.11 µg/mL) | 1 (≈ 2.11 µg/mL) | > 1000 | 99 | 8 (≈ 16.9 µg/mL) | 32 (≈ 67.6 µg/mL) | 1 (≈ 2.11 µg/mL) | Not Active | 4 (≈ 8.45 µg/mL) | Not Active | 319
CC(=O)N[C@@H](CCCCN)C(=O)N(CCC(=O)N[C@@H](CCCCNC(=N)N)C(=O)N(CCC(=O)N[C@@H](CCCCN)C(=O)N(CCC(=O)N[C@@H](CCCCNC(=N)N)C(=O)N(CCC(=O)N[C@@H](CCCCN)C(=O)N(CCC(=O)N[C@@H](CCCCNC(=N)N)C(=O)N(CCC(N)=O)[C@@H](C)c1ccccc1)[C@@H](C)c1ccccc1)[C@@H](C)c1ccccc1)[C@@H](C)c1ccccc1)[C@@H](C)c1ccccc1)[C@@H](C)c1ccccc1 | 135 | 100 | 497 | 4 (≈ 8.02 µg/mL) | 2 (≈ 4.01 µg/mL) | 330 | 39 | 16 (≈ 32.1 µg/mL) | 16 (≈ 32.1 µg/mL) | 2 (≈ 4.01 µg/mL) | Not Active | 8 (≈ 16 µg/mL) | Not Active | 147
CC[C@H](C)[C@H](NC(=O)CN)C(=O)NCC(=O)N[C@@H](C)C(=O)N[C@H](C(=O)N[C@@H](CC(C)C)C(=O)N[C@@H](CCCCN)C(=O)N[C@H](C(=O)N[C@@H](CC(C)C)C(=O)N[C@H](C(=O)N[C@H](C(=O)NCC(=O)N[C@@H](CC(C)C)C(=O)N1CCC[C@H]1C(=O)N[C@@H](C)C(=O)N[C@@H](CC(C)C)C(=O)N[C@H](C(=O)N[C@@H](CO)C(=O)N[C@@H](Cc1c[nH]c2ccccc12)C(=O)N[C@H](C(=O)N[C@@H](CCCCN)C(=O)N[C@@H](CCCNC(=N)N)C(=O)N[C@@H](CCCCN)C(=O)N[C@@H](CCCNC(=N)N)C(=O)N[C@@H](CCC(N)=O)C(=O)N[C@@H](CCC(N)=O)C(N)=O)[C@@H](C)CC)[C@@H](C)CC)[C@@H](C)O)[C@@H](C)O)C(C)C)C(C)C [MELITTIN] |  | 2.5 |  |  |  | 4.5 | 1.9 |  |  |  |  |  |  | 
CC(=O)N[C@@H](CCCCNC(=N)N)C(=O)N(CC(=O)N[C@@H](CCCCN)C(=O)N(CC(=O)N[C@@H](CCCCNC(=N)N)C(=O)N(CC(=O)N[C@@H](CCCCN)C(=O)N(CC(=O)N[C@@H](CCCCNC(=N)N)C(=O)N(CC(N)=O)[C@@H](C)c1ccccc1)[C@@H](C)c1ccccc1)[C@@H](C)c1ccccc1)[C@@H](C)c1ccccc1)[C@@H](C)c1ccccc1 (Ac-[hArg][Nspe]K[Nspe][hArg][Nspe]K[Nspe][hArg][Nspe]-NH2) | 210 | 141 | 398 | 8 (≈ 13.1 µg/mL) | 8 (≈ 13.1 µg/mL) | 583 | 165 | 8 (≈ 13.1 µg/mL) | 32 (≈ 52.2 µg/mL) | 8 (≈ 13.1 µg/mL) | Not Active | 16 (≈ 26.1 µg/mL) | Not Active | 146
CN[C@H](CC(C)C)C(=O)N[C@H]1C(=O)N[C@@H](CC(N)=O)C(=O)N[C@H]2C(=O)N[C@H]3C(=O)N[C@H](C(=O)N[C@H](C(=O)O)c4cc(O)cc(O)c4-c4cc3ccc4O)[C@H](O)c3ccc(c(Cl)c3)Oc3cc2cc(c3O[C@@H]2O[C@H](CO)[C@@H](O)[C@H](O)[C@H]2O[C@H]2C[C@](C)(N)[C@H](O)[C@H](C)O2)Oc2ccc(cc2Cl)[C@H]1O [VANCOMYCIN] |  |  |  | > 128 | > 128 |  |  | 128 (≈ 186 µg/mL) | 0.5 (≈ 0.725 µg/mL) | > 128 |  | > 128 |  | 
O=C(O)c1cn(C2CC2)c2cc(N3CCNCC3)c(F)cc2c1=O [CIPROFLOXACIN] |  |  |  |  | < 0.125 |  |  |  | 0.25 (≈ 0.0828 µg/mL) |  |  |  |  | 
CC(=O)N[C@@H](CCCCNC(=N)N)C(=O)N(CC(=O)N[C@@H](CCCCN)C(=O)N(CC(=O)N[C@@H](CCCCNC(=N)N)C(=O)N(CC(=O)N[C@@H](CCCCN)C(=O)N(CC(=O)N[C@@H](CCCCNC(=N)N)C(=O)N(CC(N)=O)Cc1ccccc1)Cc1ccccc1)Cc1ccccc1)Cc1ccccc1)Cc1ccccc1 (Ac-[hArg][Nphe]K[Nphe][hArg][Nphe]K[Nphe][hArg][Nphe]-NH2) | > 1000 | 980 | > 1000 | 16 (≈ 25 µg/mL) | 8 (≈ 12.5 µg/mL) | > 1000 | 506 | 128 (≈ 200 µg/mL) | 128 (≈ 200 µg/mL) | 8 (≈ 12.5 µg/mL) | Not Active | > 128 | Not Active | 972
CC(=O)N[C@@H](CCCCN)C(=O)N(CCC(=O)N[C@@H](CCCCNC(=N)N)C(=O)N(CCC(=O)N[C@@H](CCCCN)C(=O)N(CCC(=O)N[C@@H](CCCCNC(=N)N)C(=O)N(CCC(=O)N[C@@H](CCCCN)C(=O)N(CCC(=O)N[C@@H](CCCCNC(=N)N)C(=O)N(CCC(=O)N[C@@H](CCCCN)C(=O)N(CCC(N)=O)[C@@H](C)c1ccccc1)[C@@H](C)c1ccccc1)[C@@H](C)c1ccccc1)[C@@H](C)c1ccccc1)[C@@H](C)c1ccccc1)[C@@H](C)c1ccccc1)[C@@H](C)c1ccccc1 | 89 | 48 | 236 | 2 (≈ 4.62 µg/mL) | 2 (≈ 4.62 µg/mL) | 197 | 26 | 4 (≈ 9.24 µg/mL) | 8 (≈ 18.5 µg/mL) | 2 (≈ 4.62 µg/mL) | Not Active | 2 (≈ 4.62 µg/mL) | Not Active | 80
CC(=O)N[C@@H](CCCCN)C(=O)N(CCC(=O)N[C@@H](CCCCNC(=N)N)C(=O)N(CCC(=O)N[C@@H](CCCCN)C(=O)N(CCC(=O)N[C@@H](CCCCNC(=N)N)C(=O)N(CCC(=O)N[C@@H](CCCCN)C(=O)N(CCC(=O)N[C@@H](CCCCNC(=N)N)C(=O)N(CCC(N)=O)Cc1ccccc1)Cc1ccccc1)Cc1ccccc1)Cc1ccccc1)Cc1ccccc1)Cc1ccccc1 | 362 | 321 | > 1000 | 1 (≈ 1.92 µg/mL) | 1 (≈ 1.92 µg/mL) | > 1000 | 228 | 32 (≈ 61.5 µg/mL) | 32 (≈ 61.5 µg/mL) | 1 (≈ 1.92 µg/mL) | Not Active | 16 (≈ 30.7 µg/mL) | Not Active | 457
CO/N=C(\C(=O)N[C@@H]1C(=O)N2C(C(=O)O)=C(COC(C)=O)CS[C@H]12)c1csc(N)n1 [CEFOTAXIME] |  |  |  | > 128 | < 0.125 |  |  | > 128 | > 128 | > 128 |  | > 128 |  | 
CC(=O)N[C@@H](CCCCNC(=N)N)C(=O)N(CCC(=O)N[C@@H](CCCCN)C(=O)N(CCC(=O)N[C@@H](CCCCNC(=N)N)C(=O)N(CCC(=O)N[C@@H](CCCCN)C(=O)N(CCC(=O)N[C@@H](CCCCNC(=N)N)C(=O)N(CCC(N)=O)[C@@H](C)c1ccccc1)[C@@H](C)c1ccccc1)[C@@H](C)c1ccccc1)[C@@H](C)c1ccccc1)[C@@H](C)c1ccccc1 | 237 | 185 |  | 8 (≈ 13.6 µg/mL) | 8 (≈ 13.6 µg/mL) | > 1000 | 136 | 64 (≈ 109 µg/mL) | 16 (≈ 27.2 µg/mL) | 8 (≈ 13.6 µg/mL) | Not Active | 64 (≈ 109 µg/mL) | Not Active | 186
